According to ChEMBL document CHEMBL1145518, “Potent immune-modulating and anticancer effects of NKT cell stimulatory glycolipids” (2007):
The source made the active and inactive calls. The calls are words filed in the database; no cut-off is given here.

Columns and labels:
[1] = Induction of RANTES secretion in human CD161+ CD3+ NKT cells at 10 ug/ml after 18 hrs relative to basal level; assay type: functional
In short: (§1)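 Human Vα24i NKT cell lines were expanded for 10 days on irradiated (3,000 rad) autologous immature DCs with 10 units/ml IL-2. The cells (1 × 10^5) were cocultured with 5 × 10^4 irradiated immature CD14+ DCs plus glycolipid at 10 μg/ml. Supernatants were collected at 18 h and read on a 22-plex Luminex bead panel. Triplicates, mean ± SD.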

[2] = Induction of IL8 secretion in human CD161+ CD3+ NKT cells at 10 ug/ml after 18 hrs relative to basal level; assay type: functional; in short: as §1
Mus musculus [3] = test: Increase in CD8/CD4 T cell ratio in BALB/c mouse at 2 ug, iv after 72 hrs by flow cytometry; assay type: functional, organism-based
Mus musculus [4] = test: Induction of IL2 secretion in BALB/c mouse serum at 2 ug, iv after 2 hrs relative to control; assay type: functional
In short: (§2)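 BALB/c mice received an i.v. injection of 100 μl of glycolipid diluted to 20 μg/ml in saline from DMSO stock, with 1% DMSO as vehicle. Serum cytokines/chemokines were measured at 2 and 18 h after injection.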

Mus musculus [5] = test: Induction of MIPbeta secretion in BALB/c mouse serum at 2 ug, iv after 2 hrs relative to control; assay type: functional; in short: as §2
[6] = Promotion of maturation of human dendritic cells assessed as increase in CD40 expression at 3 ug/ml after 48 hrs; assay type: functional, cell-based; conditions: Dendritic cell
In short: (§3)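 Immature DCs were derived from leukopak CD14+ cells by 2 days in 300 units/ml GM-CSF plus 100 units/ml IL-4. DCs (2 × 10^6) were incubated with glycolipid at 3 μg/ml or vehicle for 48 h. Surface CD40, CD80, CD83, CD86 and HLA-DR were measured by flow cytometry as mean fluorescence intensity.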

[7] = Promotion of maturation of human dendritic cells assessed as increase in CD80 expression at 3 ug/ml after 48 hrs; assay type: functional, cell-based; conditions: Dendritic cell; in short: as §3
[8] = Promotion of maturation of human dendritic cells assessed as increase in CD83 expression at 3 ug/ml after 48 hrs; assay type: functional, cell-based; conditions: Dendritic cell; in short: as §3
[9] = Promotion of maturation of human dendritic cells assessed as increase in CD86 expression at 3 ug/ml after 48 hrs; assay type: functional, cell-based; conditions: Dendritic cell; in short: as §3
[10] = Promotion of maturation of human dendritic cells assessed as increase in HLA-DR expression at 3 ug/ml after 48 hrs; assay type: functional, cell-based; conditions: Dendritic cell; in short: as §3
Mus musculus [11] = test: Activation of dendritic cells in BALB/c mouse at 2 ug, iv after 72 hrs by flow cytometry; assay type: functional, organism-based
In short: (§4)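 BALB/c mice (n = 4/group) were given 100 μl of glycolipid at 20 μg/ml in saline i.v., or 100 μl of 1% DMSO. Spleens were harvested after 72 h and splenocyte subsets counted by flow cytometry: mature DCs as CD11c+/CD80+/CD86+, activated NK as U5A2-13Ag+/CD3−/CD69+, activated NKT as U5A2-13Ag+/CD3+/CD69+. Assays were run in duplicate, mean ± SD.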

Mus musculus [12] = test: Activation of natural killer cells in BALB/c mouse at 2 ug, iv after 72 hrs by flow cytometry; assay type: functional, organism-based; in short: as §4
Mus musculus [13] = test: Activation of NKT cells in BALB/c mouse at 2 ug, iv after 72 hrs by flow cytometry; assay type: functional, organism-based; in short: as §4
NKT = test: Stimulation of cell expansion of human invariant CD161+/ Valpha24+/ CD56+/ CD3+ NKT cells by flow cytometry method; assay type: functional, cell-based
In short: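 CD56+ NK/NKT mixtures (2 × 10^6) were isolated from human leukopaks with anti-CD56 microbeads. They were cocultured with 4 × 10^5 autologous immature CD14+ DCs pulsed with glycolipid at 3 μg/ml, or with 0.3% DMSO, on day 2 for 18 h. Suspension cells were then transferred and kept in 100 units/ml IL-2 with fresh medium every 3 days. On day 9, CD161+/Vα24TCR+ cells were gated by flow cytometry and total Vα24i NKT cells counted. Triplicates, mean ± SD.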

Mus musculus [14] = test: Activation of B cells in BALB/c mouse at 2 ug, iv after 72 hrs by flow cytometry; assay type: functional, organism-based

SMILES	Activity [1]	Activity [2]	Activity (Mus musculus [3])	Activity (Mus musculus [4])	Activity (Mus musculus [5])	Activity [6]	Activity [7]	Activity [8]	Activity [9]	Activity [10]	Activity (Mus musculus [11])	Activity (Mus musculus [12])	Activity (Mus musculus [13])	Activity (NKT)	Activity (Mus musculus [14])
CCCCCCCCCCCCCCCCCCCCCCCCCC(=O)N[C@@H](CO[C@H]1O[C@H](CO)[C@H](O)[C@H](O)[C@H]1O)[C@H](O)[C@H](O)CCc1ccccc1	2.5	3	Active	75.3	5.3	Active	Active	Active	Active	Active	Active	Active	Active		
CCCCCCCCCCCCCCCCCCCCCCCCCC(=O)N[C@@H](CO[C@H]1O[C@H](CO)[C@H](O)[C@H](O)[C@H]1O)[C@H](O)[C@H](O)CCCCCCCCCCCCCC [RGI-7000]	1.6	1.7	Active	58.9	3.6						Active			Active	Active
